Laboratory results as given in ChEMBL document CHEMBL3877325, “Novel salicylanilides from 4,5-dihalogenated salicylic acids: Synthesis, antimicrobial activity and cytotoxicity” (Bioorg Med Chem, 2017).
≈ marks a conversion by molar mass, not a printed value.

Tests used:
[1] = system: Mycobacterium tuberculosis; assay: Antimycobacterial activity against Mycobacterium tuberculosis H37Rv My 331/88 after 14 days by micromethod; assay type: functional; settings: H37Rv My 331/88, 336 h
Outline: (§1)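 MIC micromethod in Šula's semisynthetic medium at 37 °C, read after 14 and 21 days. Compounds added as DMSO solutions at 500 down to 0.5 µM (twofold-type series: 500, 250, 125, 62.5, 32, 16, 8, 4, 2, 1, 0.5 µM). Isoniazid standard given in sterile water.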

Mycobacterium avium [2] = assay: Antimycobacterial activity against Mycobacterium avium My 330/80 after 14 days by micromethod; assay type: functional; settings: My 330/80, 336 h
Outline: (§2)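 M. avium My 330/80 (collection strain) inoculated at 10^-5 dilution into Šula's semisynthetic medium. Compounds added from DMSO solutions at 500, 250, 125, 62.5, 32, 16, 8, 4, 2, 1 and 0.5 µM. MIC determined by micromethod at 37 °C, read after 14 and 21 days.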

Mycobacterium kansasii [3] = assay: Antimycobacterial activity against Mycobacterium kansasii isolate 6509/96 after 21 days by micromethod; assay type: functional; settings: isolate 6509/96, 504 h
Outline: (§3)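 MIC in Šula's semisynthetic medium at 37 °C, read after 7, 14 and 21 days. Inoculum is strain dilution 10^-4; 235/80 is a collection strain and 6509/96 a clinical isolate. Compounds are added as DMSO solutions at 500, 250, 125, 62.5, 32, 16, 8, 4, 2, 1 and 0.5 µM. INH (in sterile water) and PAS are the reference drugs.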

Mycobacterium kansasii [4] = assay: Antimycobacterial activity against Mycobacterium kansasii isolate 235/80 after 14 days by micromethod; assay type: functional; settings: isolate 235/80, 336 h; outline: as §3
[5] = Selectivity index, ratio of IC50 for human HepG2 cells to MIC for Mycobacterium tuberculosis H37Rv after 21 days; assay type: toxicity, cell-based; settings: HepG2 cells versus Mycobacterium tuberculosis H37Rv, read-out: Selectivity Index
Outline: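 HepG2 cells (passages 33-37) seeded at 1 × 10^4 per well and treated next day with 0.1–100 µM in triplicate. After 24 h at 37 °C, 5% CO2, MTS reagent added for 2 h and absorbance read at 490 nm. IC50 taken from viability relative to untreated control, then divided by the 21-day H37Rv MIC.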

Mycobacterium kansasii [6] = assay: Antimycobacterial activity against Mycobacterium kansasii isolate 6509/96 after 7 days by micromethod; assay type: functional; settings: isolate 6509/96, 168 h; outline: as §3
Mycobacterium kansasii [7] = assay: Antimycobacterial activity against Mycobacterium kansasii isolate 235/80 after 7 days by micromethod; assay type: functional; settings: isolate 235/80, 168 h; outline: as §3
Mycobacterium kansasii [8] = assay: Antimycobacterial activity against Mycobacterium kansasii isolate 235/80 after 21 days by micromethod; assay type: functional; settings: isolate 235/80, 504 h; outline: as §3
[9] = system: Mycobacterium tuberculosis; assay: Antimycobacterial activity against Mycobacterium tuberculosis H37Rv My 331/88 after 21 days by micromethod; assay type: functional; settings: H37Rv My 331/88, 504 h; outline: as §1
Mycobacterium kansasii [10] = assay: Antimycobacterial activity against Mycobacterium kansasii isolate 6509/96 after 14 days by micromethod; assay type: functional; settings: isolate 6509/96, 336 h; outline: as §3
[11] = Cytotoxicity against human HepG2 cells assessed as reduction in cell viability after 24 hrs by MTS assay; assay type: toxicity, cell-based
Outline: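 HepG2 cells (passages 33-37) are grown in MEM with 10% FBS, L-glutamine and non-essential amino acids. They are seeded at 1 × 10^4 cells/well and treated next day with 0.1-100 µM in triplicate for 24 h at 37 °C, 5% CO2. MTS reagent is added for 2 h and A490 read.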

Mycobacterium avium [12] = assay: Antimycobacterial activity against Mycobacterium avium My 330/80 after 21 days by micromethod; assay type: functional; settings: My 330/80, 504 h; outline: as §2

| SMILES | MIC [1] | MIC (Mycobacterium avium [2]) | MIC (Mycobacterium kansasii [3]) | MIC (Mycobacterium kansasii [4]) | selectivity ratio at 504 h [5] | MIC (Mycobacterium kansasii [6]) | MIC (Mycobacterium kansasii [7]) | MIC (Mycobacterium kansasii [8]) | MIC [9] | MIC (Mycobacterium kansasii [10]) | IC50 at 24 h [11] | MIC (Mycobacterium avium [12]) |
| --- | --- | --- | --- | --- | --- | --- | --- | --- | --- | --- | --- | --- |
| O=C(Nc1cc(C(F)(F)F)cc(C(F)(F)F)c1)c1ccc(Br)cc1O | 2 µM (≈ 0.856 µg/mL) | 32 µM (≈ 13.7 µg/mL) | 16 µM (≈ 6.85 µg/mL) | 8 µM (≈ 3.43 µg/mL) | 2.02 | 8 µM (≈ 3.43 µg/mL) | 8 µM (≈ 3.43 µg/mL) | 16 µM (≈ 6.85 µg/mL) | 4 µM (≈ 1.71 µg/mL) | 16 µM (≈ 6.85 µg/mL) | 8.08 µM | 32 µM (≈ 13.7 µg/mL) |
| O=C(Nc1ccc(Br)cc1)c1cc(Cl)c(Br)cc1O | 2 µM (≈ 0.811 µg/mL) | 32 µM (≈ 13 µg/mL) | 8 µM (≈ 3.24 µg/mL) | 8 µM (≈ 3.24 µg/mL) | 4.89 | 4 µM (≈ 1.62 µg/mL) | 4 µM (≈ 1.62 µg/mL) | 8 µM (≈ 3.24 µg/mL) | 2 µM (≈ 0.811 µg/mL) | 8 µM (≈ 3.24 µg/mL) | 9.78 µM | 32 µM (≈ 13 µg/mL) |
| O=C(Nc1cc(C(F)(F)F)cc(C(F)(F)F)c1)c1cc(Cl)c(Br)cc1O | 2 µM (≈ 0.925 µg/mL) | 32 µM (≈ 14.8 µg/mL) | 8 µM (≈ 3.7 µg/mL) | 8 µM (≈ 3.7 µg/mL) | 2.4 | 8 µM (≈ 3.7 µg/mL) | 8 µM (≈ 3.7 µg/mL) | 8 µM (≈ 3.7 µg/mL) | 2 µM (≈ 0.925 µg/mL) | 8 µM (≈ 3.7 µg/mL) | 4.8 µM | 32 µM (≈ 14.8 µg/mL) |
| O=C(Nc1ccc(Cl)c(Cl)c1)c1ccc(Br)cc1O | 1 µM (≈ 0.361 µg/mL) | 16 µM (≈ 5.78 µg/mL) | 8 µM (≈ 2.89 µg/mL) | 4 µM (≈ 1.44 µg/mL) | 8.84 | 4 µM (≈ 1.44 µg/mL) | 4 µM (≈ 1.44 µg/mL) | 4 µM (≈ 1.44 µg/mL) | 2 µM (≈ 0.722 µg/mL) | 4 µM (≈ 1.44 µg/mL) | 17.7 µM | 16 µM (≈ 5.78 µg/mL) |
| O=C(Nc1ccc(C(F)(F)F)cc1)c1cc(Br)c(Br)cc1O | 2 µM (≈ 0.878 µg/mL) | 32 µM (≈ 14 µg/mL) | 4 µM (≈ 1.76 µg/mL) | 4 µM (≈ 1.76 µg/mL) | 3.13 | 4 µM (≈ 1.76 µg/mL) | 4 µM (≈ 1.76 µg/mL) | 4 µM (≈ 1.76 µg/mL) | 2 µM (≈ 0.878 µg/mL) | 4 µM (≈ 1.76 µg/mL) | 6.25 µM | 62.5 µM (≈ 27.4 µg/mL) |
| O=C(Nc1ccc(Cl)c(Cl)c1)c1cc(Cl)c(Br)cc1O | 2 µM (≈ 0.791 µg/mL) | 125 µM (≈ 49.4 µg/mL) | 8 µM (≈ 3.16 µg/mL) | 8 µM (≈ 3.16 µg/mL) | 2.76 | 8 µM (≈ 3.16 µg/mL) | 8 µM (≈ 3.16 µg/mL) | 8 µM (≈ 3.16 µg/mL) | 4 µM (≈ 1.58 µg/mL) | 8 µM (≈ 3.16 µg/mL) | 11.1 µM | 125 µM (≈ 49.4 µg/mL) |
| O=C(Nc1ccc(Br)cc1)c1cc(Br)c(Br)cc1O | 4 µM (≈ 1.8 µg/mL) | 32 µM (≈ 14.4 µg/mL) | 8 µM (≈ 3.6 µg/mL) | 8 µM (≈ 3.6 µg/mL) | 4.47 | 8 µM (≈ 3.6 µg/mL) | 4 µM (≈ 1.8 µg/mL) | 8 µM (≈ 3.6 µg/mL) | 4 µM (≈ 1.8 µg/mL) | 8 µM (≈ 3.6 µg/mL) | 17.9 µM | 32 µM (≈ 14.4 µg/mL) |
| O=C(Nc1ccc(C(F)(F)F)cc1)c1cc(Cl)c(Br)cc1O | 1 µM (≈ 0.395 µg/mL) | 32 µM (≈ 12.6 µg/mL) | 4 µM (≈ 1.58 µg/mL) | 4 µM (≈ 1.58 µg/mL) | 3.26 | 4 µM (≈ 1.58 µg/mL) | 4 µM (≈ 1.58 µg/mL) | 4 µM (≈ 1.58 µg/mL) | 2 µM (≈ 0.789 µg/mL) | 4 µM (≈ 1.58 µg/mL) | 6.52 µM | 32 µM (≈ 12.6 µg/mL) |
| O=C(Nc1ccc(Cl)c(Cl)c1)c1cc(Br)c(Br)cc1O | 2 µM (≈ 0.88 µg/mL) | 62.5 µM (≈ 27.5 µg/mL) | 8 µM (≈ 3.52 µg/mL) | 8 µM (≈ 3.52 µg/mL) | 1.99 | 8 µM (≈ 3.52 µg/mL) | 8 µM (≈ 3.52 µg/mL) | 8 µM (≈ 3.52 µg/mL) | 4 µM (≈ 1.76 µg/mL) | 8 µM (≈ 3.52 µg/mL) | 7.96 µM | 62.5 µM (≈ 27.5 µg/mL) |
| O=C(Nc1cc(C(F)(F)F)cc(C(F)(F)F)c1)c1cc(Br)c(Br)cc1O | 2 µM (≈ 1.01 µg/mL) | 16 µM (≈ 8.11 µg/mL) | 8 µM (≈ 4.06 µg/mL) | 8 µM (≈ 4.06 µg/mL) | 1.5 | 8 µM (≈ 4.06 µg/mL) | 4 µM (≈ 2.03 µg/mL) | 8 µM (≈ 4.06 µg/mL) | 2 µM (≈ 1.01 µg/mL) | 8 µM (≈ 4.06 µg/mL) | 3 µM | 32 µM (≈ 16.2 µg/mL) |
| Nc1ccc(C(=O)O)c(O)c1 [AMINOSALICYLIC ACID] | 62.5 µM (≈ 9.57 µg/mL) | 32 µM (≈ 4.9 µg/mL) | 500 µM (≈ 76.6 µg/mL) | 1000 µM (≈ 153 µg/mL) | – | 32 µM (≈ 4.9 µg/mL) | 125 µM (≈ 19.1 µg/mL) | > 1000 µM | 62.5 µM (≈ 9.57 µg/mL) | 125 µM (≈ 19.1 µg/mL) | – | 125 µM (≈ 19.1 µg/mL) |
| NNC(=O)c1ccncc1 [ISONIAZID] | 0.5 µM (≈ 0.0686 µg/mL) | > 250 µM | 8 µM (≈ 1.1 µg/mL) | > 250 µM | – | 4 µM (≈ 0.549 µg/mL) | > 250 µM | > 250 µM | 1 µM (≈ 0.137 µg/mL) | 8 µM (≈ 1.1 µg/mL) | – | > 250 µM |
